Legend:
[1] = Half-life in human liver S9 fraction at 1 uM pretreated for 5 mins followed by NADPH/UDPGA/ PAPS addition by Q-TOF LC-MS/MS analysis; type: ADME, subcellular
Summary of the method: (§1)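 Human liver S9 fraction (1 mg/mL) in 50 mM Tris buffer, pH 7.5, fortified with NADPH (1 mM), UDPGA and PAPS to support oxidative, glucuronidation and sulfation pathways. Parent loss and metabolites were analysed by Q-TOF LC-MS/MS.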

[2] = Drug metabolism in human liver S9 fraction assessed as SULT-mediated compound sulfation by measuring M1 formation at 1 uM pretreated for 5 mins followed by NADPH/UDPGA/ PAPS addition by Q-TOF LC-MS/MS analysis; type: ADME, subcellular; conditions: s9, 1 µM; summary of the method: as §1
[3] = Drug metabolism in human liver S9 fraction assessed as UGT-mediated compound glucuronidation by measuring M2 formation at 1 uM pretreated for 5 mins followed by NADPH/UDPGA/ PAPS addition by Q-TOF LC-MS/MS analysis; type: ADME, subcellular; conditions: s9, 1 µM; summary of the method: as §1
[4] = Drug metabolism in human liver microsomes assessed as compound oxidation at 1 uM measured after 5 mins in absence of NADPH by Q-TOF LC-MS/MS analysis; type: ADME, microsome
[5] = test system: B16; assay: Inhibition of alpha-MSH stimulated melanogenesis in mouse B16 cells; type: functional, cell-based
[6] = Drug metabolism in human liver S9 fraction assessed as compound oxidation by measuring (4-Benzo[1,3]dioxol-5-yl-1-oxo-thiazol-2-yl)-(4-trifluoromethyl-benzyl)-amine formation at 1 uM pretreated for 5 mins followed by NADPH/UDPGA/ PAPS addition by Q-TOF LC-MS/MS analysis; type: ADME, subcellular; conditions: s9, 1 µM; summary of the method: as §1
[7] = Drug metabolism in human liver S9 fraction assessed as compound oxidation by measuring 4-[2-(4-Trifluoromethyl-benzylamino)-thiazol-4-yl]-benzene-1,2-diol formation at 1 uM pretreated for 5 mins followed by NADPH/UDPGA/ PAPS addition by Q-TOF LC-MS/MS analysis; type: ADME, subcellular; conditions: s9, 1 µM; summary of the method: as §1
[8] = Drug metabolism in human liver S9 fraction assessed as SULT-mediated compound sulfation by measuring M3 formation at 1 uM pretreated for 5 mins followed by NADPH/UDPGA/ PAPS addition by Q-TOF LC-MS/MS analysis; type: ADME, subcellular; conditions: s9, 1 µM; summary of the method: as §1
[9] = Drug metabolism in human liver S9 fraction assessed as UGT-mediated compound glucuronidation by measuring M4 formation at 1 uM pretreated for 5 mins followed by NADPH/UDPGA/ PAPS addition by Q-TOF LC-MS/MS analysis; type: ADME, subcellular; conditions: s9, 1 µM; summary of the method: as §1
[10] = Drug metabolism in human liver S9 fraction treated with 4-(Benzo[d][1,3]dioxol-5-yl)-N-(4-(trifluoromethyl)benzyl)thiazol-2-amine assessed as metabolite formation at 1 uM pretreated for 5 mins followed by NADPH/UDPGA/ PAPS addition by Q-TOF LC-MS/MS analysis; type: ADME, subcellular; conditions: s9, 1 µM; summary of the method: as §1

| IC50 [5] | SMILES | further results |
| --- | --- | --- |
| – | O=C(/C=C/c1ccc(O)c(O)c1)NCc1ccc(C(F)(F)F)cc1 | half-life at 1 µM [1]: 5 min; Drug metabolism [2]: Metabolite_Detected; Drug metabolism [3]: Metabolite_Detected; Drug metabolism [4]: Metabolite_Detected |
| > 50 µM | Oc1ccc(-c2csc(NCc3cccc(Cl)c3)n2)cc1O | – |
| 0.9 µM | FC(F)(F)c1ccc(CNc2nc(-c3ccc4c(c3)OCO4)cs2)cc1 | half-life at 1 µM [1]: 69.3 min; Drug metabolism [6]: Metabolite_Detected; Drug metabolism [7]: Metabolite_Detected; Drug metabolism [8]: Metabolite_Detected; Drug metabolism [9]: Metabolite_Detected |
| 32.7 µM | Oc1ccc(-c2csc(NCc3ccc(C(F)(F)F)cc3)n2)cc1O | Drug metabolism [10]: Metabolite_Detected |
| 11.1 µM | c1ccc(CNc2nc(-c3ccc4c(c3)OCO4)cs2)cc1 | – |
| 2 µM | Oc1ccc(-c2csc(NCc3ccccc3Cl)n2)cc1O | – |
| 13.2 µM | Clc1cccc(CNc2nc(-c3ccc4c(c3)OCO4)cs2)c1 | – |
| 1.8 µM | Oc1ccc(-c2csc(NCc3cccc(C(F)(F)F)c3)n2)cc1O | – |
| 15.3 µM | FC(F)(F)c1cccc(CNc2nc(-c3ccc4c(c3)OCO4)cs2)c1 | – |
| 37.9 µM | Clc1ccc(CNc2nc(-c3ccc4c(c3)OCO4)cs2)cc1 | – |
| 11.5 µM | Oc1ccc(-c2csc(NCc3ccc(Cl)cc3)n2)cc1O | – |
| – | [O-][s+]1cc(-c2ccc3c(c2)OCO3)nc1NCc1ccc(C(F)(F)F)cc1 (stereo not given) | Drug metabolism [10]: Metabolite_Detected |
| 12.4 µM | Clc1ccccc1CNc1nc(-c2ccc3c(c2)OCO3)cs1 | – |
| 2.6 µM | Oc1ccc(-c2csc(NCc3ccccc3C(F)(F)F)n2)cc1O | – |
| 9.6 µM | FC(F)(F)c1ccccc1CNc1nc(-c2ccc3c(c2)OCO3)cs1 | – |
| 2.1 µM | Oc1ccc(-c2csc(NCc3ccccc3)n2)cc1O | – |

From ChEMBL document CHEMBL4177588, “Synthesis, biological evaluation, and metabolic stability of chlorogenic acid derivatives possessing thiazole as potent inhibitors of α-MSH-stimulated melanogenesis” (Bioorg Med Chem Lett, 2017)
